The results in this text go back to paper PMC5693771 (Bioorganic & medicinal chemistry letters, 2017).

“Also recorded” adds a separate entry of the source.

Data set [1] concerns HCV genotype 1b RNA replication. In words: HCV genotype 1b subgenomic replicon assay in Huh-7 cells. The class given is cell-based, Hepatitis C virus (HCV). The following applies: for EC90: Hepatitis C virus, GETYPE1B, Huh-7, read-out: Anti HCV activity EC90. The procedure, abridged:
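Each assay was run in replicate. Values are the mean and SD of three replicates.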
Background: A replicon is a self-replicating genome or part of one, used to study replication in cells.

The subject of data set [2] is Huh-7 cells. In words: Cytotoxicity in Huh-7 cells. Format: cell-based. To be noted: all four tested cell lines (Huh-7, PBM, CEM, Vero).

With `O=c1ccn([C@@H]2O[C@H](CO)[C@@H](O)C2(Br)Br)c(=O)[nH]1` [Compound 10a], in data set [1] (HCV genotype 1b replicon, Huh-7 cells), the “Concentration up to which no antiviral (anti-HCV) activity was shown” value is over 33 µM. On to `Nc1ccn([C@@H]2O[C@H](CO)[C@@H](O)C2(Br)Br)c(=O)n1` [Compound 10b], for which the EC90 (as a rule, the concentration needed for an effect of 90%) in data set [1] is over 10 µM. Consider `CC(C)OC(=O)[C@H](C)N[P@](=O)(OC[C@H]1O[C@@H](n2ccc(=O)[nH]c2=O)C(Br)(Br)[C@@H]1O)Oc1ccccc1` [Compound 13a], for which the “Cellular toxicity (in words)” value in data set [2] was “non-toxic; also recorded: no observed toxicity”. For the compound `CC(C)OC(=O)[C@H](C)N[P@](=O)(OC[C@H]1O[C@@H](n2cnc3c(N)ncnc32)C(Br)(Br)[C@@H]1O)Oc1ccccc1` [Compound 13c], the EC90 in data set [1] is over 10 µM. Consider `CC(C)OC(=O)[C@H](C)N[P@](=O)(OC[C@H]1O[C@@H](n2cnc3c(=O)[nH]c(N)nc32)C(Br)(Br)[C@@H]1O)Oc1ccccc1` [Compound 13d], for which the EC90 in data set [1] was over 10 µM.
